System: MS2 coat protein
Test: apparent Kd, MS2 coat protein; higher = weaker binding; RNA-MaP array; FMN 200 µM where present
Summary of the method: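 In 100 mM Tris-HCl pH 7.5, 80 mM KCl, 4 mM MgCl2, BSA, DTT, yeast tRNA and Tween-20, SNAP-549-labelled MS2 coat protein was titrated from 0.7 or 1.5 nM, doubling to 3 µM, over designs transcribed by stalled E. coli RNA polymerase on Illumina sequencing-chip clusters. This was done first without ligand, then with ligand held constant. After green signal was normalised to red-channel RNA signal and control-cluster median Fmax, the apparent Kd was taken as the median of filtered per-cluster binding-curve fits.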

[1] = designed as: ON switch for flavin mononucleotide, no ligand
[2] = ligand present: flavin mononucleotide, designed as: ON switch for flavin mononucleotide
[3] = designed as: OFF switch for flavin mononucleotide, no ligand
[4] = ligand present: flavin mononucleotide, designed as: OFF switch for flavin mononucleotide

| Sequence | apparent Kd [1] | apparent Kd [2] | apparent Kd [3] | apparent Kd [4] |
| --- | --- | --- | --- | --- |
| UUACCUUAUGAGAAGGCGGUCAUGAAACAUGAUCGAGGAUAUCAUGUAAACAUGAGGAUCACCCAUGUAUGGGUAUUAUGGUAA | 0.395 µM | 0.0537 µM |  |  |
| UUACCUUAUGAGAAGGCGGUCAUGAAACAUGAUCGAGGAUAUCAUGUAAACAUGAGGAUCACCCAUGUAUGGGUAUUAUGGUAG | 0.303 µM | 0.052 µM |  |  |
| UUACGUCACAUUUACAUGAGGAUCACCCAUGUCGAAAGACAUGAGGAUAUGCUACCUAAUUGGUAGCAGAAGGCAUGGACGUCG | 0.834 µM | 0.0811 µM |  |  |
| UUACUAUAACAGAAGGGUAGAUAAUAUAUAAAUGCAGGAUAUGUUACAUGAGGAUCACCCAUGUUUCACCCACAUGAGGAUCAC |  |  | 0.0279 µM | 0.0554 µM |
| UUACUCAUGUAAGGAUAUGCAGCCGAAACGGCUGCAGAAGGUACUAUAAUACAUGAGGAUCACCCAUGUAAAAUAAAUAAAGUC | 0.0261 µM | 0.0169 µM |  |  |
| UUACUCAUGUAAGGAUAUGCAGCCGAAGCGGCUGCAGAAGGUACUAUAAUACAUGAGGAUCACCCAUGUAAAAUAAAUAAAGUU | 0.0204 µM | 0.0163 µM |  |  |
| UUAGAAUUGCAAGGAUAUCUAAUUUAGAUAGUAAGAGAAGGUGCUUGAUAGUUACAUGAGGAUCACCCAUGUUUUUGGGUUUAU | 0.545 µM | 0.412 µM |  |  |
| UUAGAAUUGCAAGGAUAUCUAAUUUAGAUAGUAAGAGAAGGUGCUUUAUAGUUACAUGAGGAUCACCCAUGUUUUUUUGUUUAU | 0.0351 µM | 0.0273 µM |  |  |
| UUAGAGAAGGAGGAUAUGCUGUUCUGUCACGUAGCAGAAGGCCUUACAUGAGGAUCACCCAUGUUGAUCCCAGU |  |  | 0.618 µM | 0.576 µM |
| UUAGCAUACCGAGGAUAUUCAUAUAAUAAAUAAACAUGAGGAUCACCCAUGUGGCGAAAGCCUAGGGAGAAGGCGGAAUGCUAA | 0.22 µM | 0.022 µM |  |  |
| UUAGGACGAAACAUGAGGAUCACCCAUGUGUUAUAAUUAAUAUAGGAUAUGUUUAUACUUUUUGGGCAGAAGGAUGAUAAUGCU | 0.0197 µM | 0.0154 µM |  |  |
| UUAGUCAUGUUAGGAUAUCCGAUGCGAAGCGUUGGAGAAGGAACAUGAGGAUCACCCAUGUUCUGCGUCUGAGUACAGAUGCUA |  |  | 0.0296 µM | 0.123 µM |
| UUAGUUACGGGAGGAUAUGUCACCCUGGGUCACAUGAGGAUCACCCAUGUGACAGAAGGCCCAAUUAUGGUGCCCAGGGCGCCU |  |  | 0.00584 µM | 0.0228 µM |
| UUAUACUGAGAGAAGGUUCAAACUACAUAUUGCAUACAUGAGGAUCACCCAUGUUGGUGAAUAAGAAAGGAUAUUUUACUAUAU |  |  | 0.044 µM | 0.0324 µM |
| UUAUAUAAUGUGAGGAUAUGCUGGUCCUUGGAUCAGCAGAAGGCACAUGAGGAUCACCCAUGUAGUAAAUUUUA |  |  | 0.019 µM | 0.0244 µM |
| UUAUCUUGUCAAGGAUAUGUAGUAUUGAUCUGAAAACAUGAGGAUCACCCAUGUAUACGGUGGGAACAGAAGGUGAAUGUUGAA |  |  | 0.679 µM | 0.67 µM |
| UUAUGUCGCGUAGGAUAUCAUUAGAUUUGUAAUUUAAUUGUAAUUUCGAUAUGAGAAGGACGUACACAUGAGGAUCACCCAUGU |  |  | 0.0164 µM | 0.0142 µM |
| UUAUUAUAUGUAGGAUAUGCAUAUUAUUAUUAUGCAGAAGGACAUGAGGAUCACCCAUGUAUAUUAUUAUUGUAUAUUAUAUAU |  |  | 0.0284 µM | 0.0461 µM |
| UUAUUUAUACAAGGAUAUCAGUUAGUUACAAUUCCUACAUGAGGAUCACCCAUGUUUUUUUUUUUUGAGAAGGUGUAUUGUCUG | 0.0452 µM | 0.0529 µM |  |  |
| UUAUUUAUACAAGGAUAUCUAUUGUUAAUACGACUUACAUGAGGAUCACCCAUGUUUUUAUGUUUAGAGAAGGUGUAUUUUCAG | 0.0414 µM | 0.0318 µM |  |  |
| UUAUUUAUGCAAGGAUAUCAUUAAUUUUUACGUCCUACAUGAGGAUCACCCAUGUUUAGUUUAUUUGAGAAGGUGCAUUGUCUG | 0.0384 µM | 0.0276 µM |  |  |
| UUAUUUAUGUAAGGAUAUCGAUGAUAUACACAUCCGACAUGAGGAUCACCCAUGUUUUAUUUUGUCGAGAAGGUACAUUGUCGG | 0.0562 µM | 0.047 µM |  |  |
| UUCAACGAUGAAGGAUAUCUAUAAACAUGAGGACAUGAGGAUCACCCAUGUUGAUCACCCAUGUAGGAGAAGGUCAACAUGAGG | 0.22 µM | 0.0682 µM |  |  |
| UUCAGACAUGAGGAUCACCCAUGUGAGGAUAUGAUGCGAUCGUCGAAAGACGAUAGCAUCAGAAGGCACAAAUG |  |  | 0.103 µM | 0.155 µM |
| UUCAUCAAUGAAGGAUAUCUAUAUCCAACAUGAGGAUCACCCAUGUUGAGGAUCACCUAUGUAAAGGAGAAGGUUAAUAUAACU | 0.00683 µM | 0.00632 µM |  |  |
| UUCCUACAUGAGGAUCACCCAUGUCAGGAUAUCUCCUCACCGCGAAUGGGCAGUGAAUAGAGAAGGGACAGGAA |  |  | 0.0119 µM | 0.0159 µM |
| UUCCUCGUUGUGAGGAUAUCGUCCUAUUUUUGUUACGAGAAGGCACAUGAGGAUCACCCAUGUUACUUGAUGUU |  |  | 0.0199 µM | 0.071 µM |

| Sequence | apparent Kd [1] | apparent Kd [2] | apparent Kd [3] | apparent Kd [4] |
| --- | --- | --- | --- | --- |
| UUCGAACAAGUCAGGAUAUGGUUAUUGGUGUGUGACUAGAAGGGACAUGAGGAUCACCCAUGUGCACCUACCAU |  |  | 0.016 µM | 0.0167 µM |
| UUCGCUGUGGUGUGGCGAGGCUCGUAAGAAGGGUGAUGCACAUGAGGAUCACCCAUGUAAGCCUUACAGGAUAUUGCUAGCCGA | 0.539 µM | 0.195 µM |  |  |
| UUCGUGCAGCUUUGCUGUACGAGUACAUGAGGAUCACCCAUGUAGGAUAUGGUACGCUUUGCGUGCUAGAAGGAUAUGUGUAGC |  |  | 0.033 µM | 0.037 µM |
| UUCUUACGAGGAUAUCGAUUGUGGUACAUGAGGAUCACCCAUGUAUGUGAUAUUGUAUUUCGAGAAGGCGUUCAGU |  |  | 0.0264 µM | 0.0241 µM |
| UUCUUGGCAGGAUAUGCUCUUUUAGACAUGAGGAUCACCCAUGUGUUUAUUCUUUUUUUUGCAGAAGGGCCUUAAU |  |  | 0.0939 µM | 0.0888 µM |
| UUGAAGAACUAAGGAUAUUGAAUACAUAUGUUUAACAUGAGGAUCACCCAUGUGGGUUGCGGUAUCGAGAAGGUAGAUUACUAG | 0.115 µM | 0.104 µM |  |  |
| UUGAAUUAAAAGGAUAUGGGAGUCGAUAGACACCCAGAAGGUUUAACAUGAGGAUCACCCAUGUGUCCUAUCAA |  |  | 0.0231 µM | 0.0314 µM |
| UUGAAUUGAAACAUGAGGAUCACCCAUGUGUCAUAAUUGACAUAGGAUAUGUUUAUACUUUUAAAAUAGAAGGAUGACGAUACU | 0.0138 µM | 0.0118 µM |  |  |
| UUGAGGUAGGAGAAGGACAGAGGCGGAAACACAAACAUGAGGAUCACCCAUGUAGGAUAUCCUAACUAACGAGGAUACCUCAAG |  |  | 0.00649 µM | 0.00753 µM |
| UUGCAGUCGUCAGGAUAUAGUAUUACGGCCUUUCAUUUCUUCAUACAUGAGGAUCACCCAUGUCGCUAGAAGGGCUUAUCGCUU |  |  | 0.0148 µM | 0.0132 µM |
| UUGCGGUAGGAGAAGGACAGAGGCGGAAACACAAACAUGAGGAUCACCCAUGUAGGAUAUCCUACCUAACGCGGAUACCUCCAG |  |  | 0.014 µM | 0.0396 µM |
| UUGCGGUCAGGAUAUGCAUGGCGGGACUUGCGUCGUGGCGUGGAGAAGGGACAUGAGGAUCACCCAUGUGGAGA |  |  | 0.0882 µM | 0.0657 µM |
| UUGCUCGUGUGAGGAUAUGCCGCCGUUUCGGCUGCAGAAGGUACUCUGUUACAUGAGGAUCACCCAUGUCUCUGUUGUUUCGUG | 0.039 µM | 0.0475 µM |  |  |
| UUGGACGUCAUAGGAUAUGUAGGAUAUUCCUACAUGAGGAUCACCCAUGUUGACAUGGAAGAAGGACAGAAGGACGAUGUCCAU | 0.665 µM | 0.0107 µM |  |  |
| UUGGACGUCGUAGGACAUGUAGGAUAUUCCUACAUGAGGAUCACCCAUGUUGACAUGGAAGAAGGACAGAAGGACGAUGUCCAU | 0.723 µM | 0.0469 µM |  |  |
| UUGGACGUCGUAGGAUAUGUAGGAUAUUCCGACAUGAGGAUCACCCAUGUUGACAUGGAAGAAGGACAGAAGGACGAUGUCCAU | 0.00414 µM | 0.00348 µM |  |  |
| UUGGACGUCGUAGGAUAUGUAGGAUAUUCCUACAUGAGGAUCACCCAUGUUGACAUGAAAGAAGGACAGAAGGACGAUGUCCAU | 0.144 µM | 0.00577 µM |  |  |
| UUGGACGUCGUAGGAUAUGUAGGAUAUUCCUACAUGAGGAUCACCCAUGUUGACAUGGAAGAAGGACAGAAGGAAGAUGUCCAU | 0.776 µM | 0.0139 µM |  |  |
| UUGGACGUCGUAGGAUAUGUAGGAUAUUCCUACAUGAGGAUCACCCAUGUUGACAUGGAAGAAGGGCAGAAGGACGAUGUCCAU | 0.548 µM | 0.00838 µM |  |  |
| UUGGACGUCGUAGGAUAUGUAGGAUAUUUCUACAUGAGGAUCACCCAUGUUGACAUGGAAGAAGGACAGAAGGACGAUGUCCAU | 0.123 µM | 0.00564 µM |  |  |
| UUGGACGUCGUAGGAUUUGUAGGAUAUUCCUACAUGAGGAUCACCCAUGUUGACAUGGAAGAAGGACAGAAGGACGAUGUCCAU | 0.0873 µM | 0.00551 µM |  |  |
| UUGGAGUACGUAGGAUAUGUAGGAUAUUCCUACAUGAGGAUCACCCAUGUUGACAUGGAGGAAGGACAGAAGGACGUGCUCCAU | 0.435 µM | 0.241 µM |  |  |
| UUGGGACAUGAGGAUCACCCAUGUAAGGAUAUUGGCGCGCCGGCUCUGUCUGUUCCGCCGAGAAGGUACACGUU |  |  | 0.104 µM | 0.173 µM |
| UUGGGACUAUCAGGAUAUGGUGUAGCCUAGUAAAGGACAUGAGGAUCACCCAUGUACCAUUGGUACCAGAAGGGAUGAUCCUAC | 0.173 µM | 0.046 µM |  |  |
| UUGGUAUUCGUAGGAUAUCUGUCGCCACCGUGUGGAGAAGGACGAACAUGAGGAUCACCCAUGUAUCAUGGUGUGGGCGUUGUU |  |  | 0.0858 µM | 0.0899 µM |
| UUGGUGUCAGGAUAUGCUUAAUGUGUUUUAUUAUAAUAUAUACAUGAGGAUCACCCAUGUAGAAGGGACGUUGU |  |  | 0.0606 µM | 0.0532 µM |
| UUGUACCGGUGAGGAUAUUUUUGAUAGAACUUUAUGAUAUACAUGAGGAUCACCCAUGUUACUUUAAAGAAGGCAUCGGAUUAU |  |  | 0.0194 µM | 0.0153 µM |

Reference: the EternaBench riboswitch data
